High-throughput results as filed in PubChem BioAssay.
Sampled rows, rich in hits. Any-hit rate of the full collection: about 3%.
RAM network inh – yeast RAM network inhibition. AID 868. inhibition, % at 50 µM. 190,000 compounds, 1.8% hits. S. cerevisiae dse1pr::URA3 reporter, 5-FOA growth OD615, 2 d; analog-sensitive cbk1-as2 kinase mutant strain;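 active = inhibition above a set limit, 3 SD over mean compound inhibition, cut at about 8.4% in these data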;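 also: inhibition rescues growth on 5-FOA so higher OD means more RAM inhibition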
Yeast growth inh – chemicals that inhibit yeast BB579 growth in restrictive medium (lifespan-shortening candidates). 140,000 compounds, 0.51% hits. AID 804. S. cerevisiae BB579 growth, OD615, 48 h. inhibition, % at 10 µM;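 active = inhibition above a set limit, 3 SD over the mean compound inhibition, cut at about 44% in these data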
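System: DeaD yeast strain BB579; buffer or medium: CSMM-D dextrose restrictive medium; technique: OD at 615 nm; schedule: 4 h cell preincubation, 48 h compound exposure, 30 °C humidified; doses: single 10 µM dose; controls: amphotericin B 10 µg/mL, positive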
INS promoter inh – TRM-6 insulin promoter activity inhibition; TRM-6 cells, insulin promoter-eGFP reporter, imaging; reporter expression induced with tamoxifen; inhibition, % at 2 µM; 130,000 compounds, 0.9% hits;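 active = inhibition above the mean plus 3 SD, with well images judged a real hit on visual review, cut at about 60% in these data, passing the limit was not always enough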
Yeast lifespan up – extends the lifespan of yeast; S. cerevisiae growth with nicotinamide, OD615; deaD strain in restrictive glucose medium; inhibition of the nicotinamide effect, % at 10 µM; 130,000 compounds, 0.68% hits;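 active = inhibition above a set limit, placed 3 SD over the median of all compounds, cut at about 26% in these data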
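Assay system: DeaD-strain S. cerevisiae. Medium: CSMM-D glucose medium, restrictive. Reagent: nicotinamide, 1.5 mM, co-present with compound. Compound: 10 µM single point, 0.25% DMSO. Schedule: culture preincubation 4 h, compound exposure 48 h, both 30 °C. Detection: absorbance at 615 nm.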
Ins promoter up – MIN6 insulin promoter up-regulation; MIN6 insulin promoter-GFP reporter, high-content imaging; stronger effect = higher value; z-score at 5 µM; 190,000 compounds, 0.3% hits; AID 1625;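 active = z-score above 3 at 5 µM with at least 500 cells counted in the well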
Large screens that a line does not name were inactive.

CCOC(=O)C1=C2NC(=O)c3ccccc3N2C(=O)C1	none (no result: Yeast growth inh, Yeast lifespan up)
C=CCS/C(N)=N\N=C\c1c(O)ccc2ccccc12	none (no result: RAM network inh, Yeast growth inh, INS promoter inh, Yeast lifespan up)
Cc1ccc(NC(=O)/C(=C\c2ccc([N+](=O)[O-])cc2)NC(=O)c2ccccc2)cc1	none (no result: Ins promoter up)
c1ccc(-c2cc(N3CCOCC3)nc3ccccc23)cc1	Yeast lifespan up 94
CCOc1cc(/C=C2/C(=O)ON=C2C)ccc1OCc1ccccc1F	none
CN(C)S(=O)(=O)c1ccc(Cl)c(NC(=O)COC(=O)/C=C/c2cnc3ccccc3n2)c1	none (no result: RAM network inh, Yeast growth inh, INS promoter inh, Yeast lifespan up)
O=C(/C=C/c1cccs1)c1ccc(Br)cc1	none (no result: INS promoter inh)
c1ccc(CSc2nnc(-c3sccc3-n3cccc3)o2)cc1	RAM network inh 8.7 (no result: Ins promoter up)
CC(C)CC(=O)O/N=C1\C(=O)N(Cc2ccc(Cl)cc2)c2ccc([N+](=O)[O-])cc21	RAM network inh 8.4 (no result: INS promoter inh)
CCCCNC(=S)Nc1ccc(C(F)(F)F)cc1	none (no result: Yeast growth inh, Yeast lifespan up)
Cc1ccc(-c2csc(NC(=O)CSc3nc4ccccc4[nH]3)n2)cc1	RAM network inh 9.8
O=C(/C=C/c1cccc(F)c1)Nc1ccc(S(=O)(=O)Nc2ncccn2)cc1	none (no result: RAM network inh, Yeast growth inh, INS promoter inh, Yeast lifespan up)
O=c1cc(-c2ccncc2)oc2ccccc12	Yeast growth inh 46
CCOC(=O)c1oc2c(c1C)C(=O)CCC2	none
Cc1cc(=O)nc2c3ccccc3n(CC(=O)Nc3ccccc3Br)n12	none (no result: RAM network inh, Yeast growth inh, INS promoter inh, Yeast lifespan up)
COc1ccccc1NC(=O)Cn1cnc2sc(C(=O)NCc3ccco3)c(C)c2c1=O	RAM network inh 9.4
COC(=O)c1ccc(C2C(C#N)=C(N)Oc3cc(C)n(C)c(=O)c32)cc1 (stereo not given)	INS promoter inh 76.3
O=C(CNC(=S)N(Cc1ccccc1)Cc1ccccc1F)NCc1ccccc1	none (no result: Yeast growth inh, Yeast lifespan up)
CCOP(=O)(c1ccccc1)c1nc(-c2ccccc2C)oc1NCc1ccccc1 (stereo not given)	none (no result: RAM network inh, Yeast growth inh, INS promoter inh, Yeast lifespan up)
CCCCCCC1C(C#N)=C(N)OC2=C1C(=O)CC(C)(C)C2 (stereo not given)	Yeast lifespan up 40 (no result: INS promoter inh)
O=C(Oc1ccc2c(=O)c(Cl)coc2c1)c1ccncc1	INS promoter inh 82
Cn1nnnc1SCCNS(=O)(=O)c1ccccc1	none
C=C(C)COc1ccc(-c2[nH]ncc2-c2ccccc2OC)c(O)c1	Yeast growth inh 89.7
COc1cc(OC)cc(C(=O)N[C@H](C(=O)OCc2cc(=O)oc3cc(C)ccc23)C(C)C)c1	none
N#CCC(=O)Nc1ccc(C(=O)OCC(=O)Nc2ccccc2Sc2ccccc2)cc1	RAM network inh 8.4 (no result: Yeast growth inh, Yeast lifespan up)
O=C(/C=C/c1ccc(N2CCCCC2)c([N+](=O)[O-])c1)c1ccc(O)cc1	RAM network inh 8.6, INS promoter inh 83 (no result: Yeast growth inh, Yeast lifespan up)
CCOC(=O)c1ccc(N=Cc2nc(-c3ccccc3)oc2OC(C)=O)cc1	none
CCOc1cc(/C=N/OC(C)=O)ccc1OCc1ccccc1	none (no result: Yeast growth inh, Yeast lifespan up, Ins promoter up)
COC(=O)/C(C#N)=C1/C=Cc2ccccc2N1C	INS promoter inh 81 (no result: Yeast lifespan up, Ins promoter up)
Oc1ccc(/C=C/c2nc(-c3ccccc3O)n(-c3ccccc3)n2)cc1	Yeast growth inh 98
O=C(NC1CCS(=O)(=O)C1)c1cccc(S(=O)(=O)N2CCCC2)c1 (stereo not given)	none (no result: Yeast growth inh, Yeast lifespan up)
CCc1ccccc1N(C(C)=O)c1nc(CN=C=S)cs1	none (no result: Yeast growth inh, Yeast lifespan up)
CCOc1ccc(NCc2nc3ccccc3n2CCOc2ccccc2)cc1	Yeast growth inh 48, Yeast lifespan up 42
CN(C1CCCCC1)S(=O)(=O)c1cccc(C(=O)OCC(=O)NC2CCCc3ccccc32)c1 (stereo not given)	none
CN(C)c1ccc(NC(=O)COC(=O)c2cc(=O)c3ccccc3o2)cc1	INS promoter inh 67
COc1cc(CO)ccc1Oc1nc2ccccc2n2cnnc12	none (no result: RAM network inh, Yeast growth inh, INS promoter inh, Yeast lifespan up)
O=C(Nc1ccc(Br)cn1)c1cccc(-c2cc3ccccc3oc2=O)c1	Yeast lifespan up 76 (no result: INS promoter inh)
O=C(c1ccc(OCC2CCCO2)cc1)N1CCN(c2ccccc2)CC1 (stereo not given)	none
Cc1c(C(=O)OCCOc2ccc(Br)cc2)sc(=S)n1C	RAM network inh 10.7 (no result: Yeast growth inh, INS promoter inh, Yeast lifespan up)
Cc1ccccc1NC(=O)c1c(C)[nH]c(=S)c(C#N)c1-c1ccc(Cl)cc1	none (no result: RAM network inh, Yeast growth inh, INS promoter inh, Yeast lifespan up)
CCOc1ccccc1C(=O)N[C@H](C(=O)OCc1cc([N+](=O)[O-])cc2c1OCOC2)C(C)C	RAM network inh 8.8
CCOC(=O)CSc1ccc(S(=O)(=O)N2CCC(C)CC2)cc1[N+](=O)[O-]	RAM network inh 11
Cc1ccc(S(=O)(=O)N2CCCCC2)cc1NC(=O)COc1ccccc1F	none (no result: Yeast growth inh, INS promoter inh, Yeast lifespan up, Ins promoter up)
CCC(CC)c1nnc(NC(=O)Cc2ccccc2[N+](=O)[O-])s1	none (no result: Yeast growth inh, INS promoter inh, Yeast lifespan up)
COc1ccc(N2CCN(c3oc(COc4ccccc4Cl)nc3C#N)CC2)cc1	none (no result: INS promoter inh)
C/C(=N\NC(=O)c1cccc(N/N=C(\C)c2ccco2)c1)c1ccco1	INS promoter inh 81.8 (no result: Yeast growth inh, Yeast lifespan up)
O=C(OC1CCCCC1)c1ccc2c(c1)C1C=CCC1C(C(=O)O)N2 (stereo not given)	RAM network inh 11.4 (no result: INS promoter inh)
O=C1CCC(/C=C/c2ccccc2)=NN1Cc1ccccc1	none (no result: Yeast growth inh, Yeast lifespan up)
O=c1c(Cl)c(Nc2cccc(Cl)c2)cnn1-c1nc2ccccc2s1	none
N#C/C(=C\c1cccs1)Sc1nc2ccccc2s1	RAM network inh 9.1
CCSc1cc(N2CCOCC2)nc(-c2ccc(Cl)cc2)n1	RAM network inh 11
CCc1cc2c(=O)c(Oc3ccccc3)c(C)oc2cc1O	Yeast lifespan up 69.2
O=C(NC(=S)Nc1cc(C(F)(F)F)ccc1N1CCOCC1)c1ccco1	none (no result: RAM network inh, Yeast growth inh, INS promoter inh, Yeast lifespan up)
COc1ccc(-c2[nH]ncc2-c2ccc3c(c2)OCCO3)c(O)c1	RAM network inh 10.1
COc1ccc(-c2[nH]ncc2/C=N/NC(=O)c2cccc([N+](=O)[O-])c2)cc1OC	none (no result: Yeast growth inh, Yeast lifespan up, Ins promoter up)
